Legend:
[1] = test system: KB; assay: Cytotoxicity against human KB cells assessed as growth inhibition after 72 hrs by MTT assay; format: functional, cell-based
[2] = Cytotoxicity against human KBv200 cells assessed as growth inhibition after 72 hrs by MTT assay; format: functional, cell-based; conditions: KBv200, 72 h
[3] = organism: Homo sapiens; assay: Inhibition of P-gp in human KBv200 cells assessed as increase in intracellular rhodamine123 accumulation by measuring fluorescence activity ratio at 10 uM incubated for 4 hrs followed by rhodamine123 addition measured after 1 hr by flow cytometry; format: cell-based
Summary of the method: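 KBv200 cells were plated at 1.5 × 10^5/mL and left overnight. Compounds were added at 10 μM in DMSO, with verapamil as reference, for 4 h at 37 °C, 5% CO2. Rho123 at 10 μM was then added for 1 h. Cells were washed twice, resuspended in ice-cold PBS and analysed by flow cytometry. FAR = (F treated − F DMSO control)/(F untreated − F DMSO control).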

[4] = organism: Homo sapiens; assay: Inhibition of P-gp in human KBv200 cells assessed as potentiation of navelbine-induced cytotoxicity by measuring reduction in navelbine IC50 at 10 uM after 72 hrs by MTT assay relative to control; format: cell-based
Summary of the method: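 KBv200 cells were seeded at 2500 cells/well for 12 h. Navelbine was added at 0.003–30 μM (0.003, 0.01, 0.03, 0.1, 0.3, 1, 3, 10, 30), alone or with modulator at 1, 3 or 10 μM, or with verapamil at 10 μM. Incubation was 72 h, followed by MTT read at A570. Navelbine IC50 came from percent growth inhibition. Reversal fold = IC50 of navelbine alone / IC50 of the combination.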

SMILES | IC50 [1] [µM] | IC50 [2] [µM] | Ratio [3] | fold change (FC) [4]
CC(=O)[C@@H]1CC[C@]2(C)C3=C(CC[C@@]12C)[C@@]1(C)CC[C@H](O)C(C)(C)[C@@H]1CC3=O | > 30 | > 30 | 0.98 | –
CC1=C2C=C3CC[C@@H]4C(C)(C)[C@@H](O)CC[C@@]4(C)[C@@H]3C[C@H]2OC1=O [HELIOSCOPINOLIDE B] | 20.8 | > 30 | 0.49 | –
CC1=C2C=C3CC[C@@H]4C(C)(C)C(=O)CC[C@@]4(C)[C@@H]3C[C@H]2OC1=O [HELIOSCOPINOLIDE E] | 22.4 | > 30 | 0.45 | –
CC(=O)O[C@]12C[C@H](C)[C@H](O)[C@@H]1/C=C(\C)CC[C@H]1[C@@H](/C=C(\C)C2=O)C1(C)C [JOLKINOL D] | 25.9 | 19.9 | 0.66 | –
C/C1=C/C[C@H]2[C@@H](/C=C(\C)C(=O)[C@@]3(OC(=O)c4ccccc4)C[C@H](C)[C@H](O)[C@@H]3[C@H]1O)C2(C)C | 27.2 | > 30 | 1.13 | –
C/C1=C\[C@@H]2[C@H](C[C@@H](O)[C@@]3(C)O[C@@H]3[C@H]3[C@@H](OC(=O)c4ccccc4)[C@@H](C)C[C@]3(O)C1=O)C2(C)C | > 30 | > 30 | 0.44 | –
COc1ccc(CCN(C)CCCC(C#N)(c2ccc(OC)c(OC)c2)C(C)C)cc1OC (stereo not drawn) | – | – | 2.25 | 259
CC1(C)CC[C@]2(C)CC(=O)[C@]3(C)C4=C(CC[C@@]3(C)[C@@H]2C1)[C@@]1(C)CC[C@H](O)C(C)(C)[C@@H]1CC4=O | 10.3 | 12 | 0.95 | –
C[C@H]1C[C@]2(O)C(=O)[C@@]3(C)[C@H](OC(=O)c4ccccc4)[C@@H]4[C@H](CC[C@@]3(C)[C@H](O)[C@H]2[C@H]1O)C4(C)C | 26.6 | 29 | 0.97 | –
C=C1CC[C@H]2[C@@H](/C=C(\C)C(=O)[C@@]3(OC(C)=O)C[C@H](C)[C@H](O)[C@@H]3[C@H]1O)C2(C)C | > 30 | > 30 | 0.7 | –
C[C@@H]1C[C@]2(O)C(=O)[C@@]3(C)[C@H](OC(=O)c4ccccc4)[C@@H]4[C@H](CC[C@@]3(C)[C@H](O)[C@H]2[C@H]1O)C4(C)C | > 30 | 29.2 | 0.94 | –
C/C1=C\[C@@H]2[C@H](C[C@@H](O)/C(C)=C/[C@H]3[C@@H](OC(=O)c4ccccc4)[C@@H](C)C[C@]3(O)C1=O)C2(C)C | 21.4 | 20.6 | 0.43 | –
C[C@H]1CC2=C([C@H]1O)[C@@H](O)[C@]1(C)CC[C@H]3[C@@H]([C@@H](OC(=O)c4ccccc4)[C@]1(C)C2=O)C3(C)C | 13.5 | 16.1 | 1.79 | –
CC(=O)CC/C(=C/C1=C(C)CCC1=O)C(C)C [LITSEACHROMOLAEVANE B] | > 30 | > 30 | 0.4 | –
C[C@H]1C[C@]2(OC(=O)/C=C/c3ccccc3)C(=O)[C@@]3(C)[C@@H]4[C@@H](O)C(C)(C)[C@H]4CC[C@@]3(C)[C@H](O)[C@H]2[C@H]1O | 10.9 | 10.6 | 1.47 | –
C[C@H]1C[C@]2(OC(=O)c3ccccc3)C(=O)[C@@]3(C)[C@@H]4[C@@H](O)C(C)(C)[C@H]4CC[C@@]3(C)[C@H](O)[C@H]2[C@H]1O | 20.1 | > 30 | 0.63 | –
CC(=O)O[C@H]1C(=O)[C@@]2(C)[C@H]([C@H](OC(=O)c3ccccc3)[C@]3(O)C[C@H](OC(=O)[C@H](O)[C@@H](NC(=O)c4ccccc4)c4ccccc4)C(C)=C1C3(C)C)[C@]1(OC(C)=O)CO[C@@H]1C[C@@H]2O [PACLITAXEL] | 0.0036 | 2.12 | – | –
C/C1=C\[C@@H]2[C@H](CC[C@@]3(C)O[C@@H]3[C@H]3[C@@H](O)[C@@H](C)C[C@]3(OC(=O)c3ccccc3)C1=O)C2(C)C [LATILAGASCENE F] | > 30 | > 30 | 1.3 | –
CC(=O)N[C@@H]1[C@@H]2[C@H](CC[C@@]3(C)[C@H](O)[C@H]4[C@@H](OC(=O)/C=C/c5ccccc5)[C@@H](C)C[C@]4(O)C(=O)[C@@]13C)C2(C)C | > 30 | > 30 | 1.51 | –
C=C1CC[C@H]2[C@@H]([C@@H]3[C@@H]1C1=C(C[C@H](C)C1=O)[C@@H](O)[C@@]3(C)O)C2(C)C | > 30 | > 30 | 0.76 | –
CC(=O)/C=C/C[C@@H](C)[C@@H]1CC[C@]2(C)C3=C(CC[C@@]12C)[C@@]1(C)CC[C@H](O)C(C)(C)[C@@H]1CC3=O | 21.6 | 22.9 | 1.3 | –
CC(=O)O[C@]12C[C@H](C)[C@H](O)[C@@H]1[C@@H](O)/C(C)=C/C[C@H]1[C@@H](/C=C(\C)C2=O)C1(C)C | > 30 | > 30 | 1.27 | –
C[C@H]1C[C@]2(OC(=O)/C=C/c3ccccc3)C(=O)/C(CO)=C/[C@@H]3[C@H](CC[C@@]4(C)O[C@H]4[C@H]2[C@H]1O)C3(C)C | > 30 | > 30 | 0.35 | –
C[C@H](/C=C/C=O)[C@@H]1CC[C@]2(C)C3=C(CC[C@@]12C)[C@@]1(C)CC[C@H](O)C(C)(C)[C@@H]1CC3=O | > 30 | > 30 | 1.25 | –
C/C1=C\[C@@H]2[C@H](CC[C@@]3(C)O[C@@H]3[C@H]3[C@@H](O)[C@@H](C)C[C@]3(OC(=O)/C=C/c3ccccc3)C1=O)C2(C)C [JOLKINOL B] | 19.8 | 18.2 | 3.61 | –
